Measurements published in ChEMBL document CHEMBL3739328, “Synthesis, structure-activity relationship and biological evaluation of novel arylpiperzines as α1A/1D-AR subselective antagonists for BPH” (Bioorg Med Chem, 2015).

Columns and labels:
[1] = target: T1, Alpha-1D adrenergic receptor (Homo sapiens, UniProt P25100); assay: Antagonist activity at adrenergic alpha1D receptor (unknown origin) by firefly and renilla dual glo luciferase assay
T1 sequence (P25100 whole entry): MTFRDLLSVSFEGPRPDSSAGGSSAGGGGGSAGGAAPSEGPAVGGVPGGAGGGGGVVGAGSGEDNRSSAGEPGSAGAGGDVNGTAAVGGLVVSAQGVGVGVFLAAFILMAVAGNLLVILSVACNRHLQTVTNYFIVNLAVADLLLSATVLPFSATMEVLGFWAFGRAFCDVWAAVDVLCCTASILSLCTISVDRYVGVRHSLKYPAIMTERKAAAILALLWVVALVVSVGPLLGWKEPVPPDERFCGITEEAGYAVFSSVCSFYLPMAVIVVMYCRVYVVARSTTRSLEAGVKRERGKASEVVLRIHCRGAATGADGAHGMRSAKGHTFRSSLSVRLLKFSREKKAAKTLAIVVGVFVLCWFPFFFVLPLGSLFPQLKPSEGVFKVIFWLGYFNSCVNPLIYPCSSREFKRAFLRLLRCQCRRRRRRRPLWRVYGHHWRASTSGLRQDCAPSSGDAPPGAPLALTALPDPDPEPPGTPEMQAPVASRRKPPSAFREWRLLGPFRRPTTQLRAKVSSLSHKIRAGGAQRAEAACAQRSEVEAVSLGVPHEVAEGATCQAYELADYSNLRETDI
In short: (§1)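 Firefly and Renilla luciferase activities (RLU) were read by luminometer with the Dual-Glo kit, following the manufacturer's protocol. IC50 values were derived from three independent experiments.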

Homo sapiens [2] = organism: Homo sapiens; assay: Selectivity ratio of IC50 for adrenergic alpha1B receptor (unknown origin) to IC50 for adrenergic alpha1A receptor (unknown origin)
Homo sapiens [3] = organism: Homo sapiens; assay: Selectivity ratio of IC50 for adrenergic alpha1B receptor (unknown origin) to IC50 for adrenergic alpha1D receptor (unknown origin)
[4] = target: T2, Alpha-1B adrenergic receptor (Homo sapiens, UniProt P35368); assay: Antagonist activity at adrenergic alpha1B receptor (unknown origin) by firefly and renilla dual glo luciferase assay; in short: as §1
T2 sequence (P35368 whole entry): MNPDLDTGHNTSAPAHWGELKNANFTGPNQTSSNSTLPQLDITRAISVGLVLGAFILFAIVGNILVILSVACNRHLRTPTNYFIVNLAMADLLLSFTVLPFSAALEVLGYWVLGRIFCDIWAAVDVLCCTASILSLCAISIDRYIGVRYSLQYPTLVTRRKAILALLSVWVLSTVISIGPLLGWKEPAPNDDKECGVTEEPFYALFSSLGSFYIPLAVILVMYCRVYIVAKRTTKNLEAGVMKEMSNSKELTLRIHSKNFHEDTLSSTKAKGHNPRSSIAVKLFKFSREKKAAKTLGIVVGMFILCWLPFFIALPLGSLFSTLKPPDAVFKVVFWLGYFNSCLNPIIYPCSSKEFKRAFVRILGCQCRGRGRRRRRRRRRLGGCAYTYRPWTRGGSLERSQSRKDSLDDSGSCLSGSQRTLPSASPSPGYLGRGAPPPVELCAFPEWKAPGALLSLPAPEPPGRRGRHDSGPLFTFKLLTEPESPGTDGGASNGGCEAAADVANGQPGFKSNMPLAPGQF

[5] = target: T3, Alpha-1A adrenergic receptor (Homo sapiens, UniProt P35348); assay: Antagonist activity at adrenergic alpha1A receptor (unknown origin) by firefly and renilla dual glo luciferase assay; in short: as §1
T3 sequence (P35348 whole entry): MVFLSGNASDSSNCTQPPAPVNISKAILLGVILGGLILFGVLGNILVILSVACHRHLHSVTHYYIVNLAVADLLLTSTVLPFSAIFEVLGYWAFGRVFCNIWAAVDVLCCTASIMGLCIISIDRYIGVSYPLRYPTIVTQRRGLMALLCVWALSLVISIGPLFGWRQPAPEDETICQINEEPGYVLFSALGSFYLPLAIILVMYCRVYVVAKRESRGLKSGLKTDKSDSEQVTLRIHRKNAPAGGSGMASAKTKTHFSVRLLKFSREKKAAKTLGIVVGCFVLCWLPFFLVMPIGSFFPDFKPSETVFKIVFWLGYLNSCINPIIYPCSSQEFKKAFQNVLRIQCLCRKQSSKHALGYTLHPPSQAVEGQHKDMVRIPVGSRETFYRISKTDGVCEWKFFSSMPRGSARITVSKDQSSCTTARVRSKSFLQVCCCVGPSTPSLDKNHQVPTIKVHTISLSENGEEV

SMILES | IC50 [1] [nM] | Ratio IC50 (Homo sapiens [2]) | Ratio IC50 (Homo sapiens [3]) | IC50 [4] [nM] | IC50 [5] [nM]
O=C1c2ccccc2C(=O)N1Cc1ccc(CCN2CCN(c3ccccc3)CC2)cc1 | 1760 | 5.8 | 0.5 | 875 | 151
CCOc1ccccc1N1CCN(CCc2ccc(CN3C(=O)c4ccccc4C3=O)cc2)CC1 | 240 | 13.4 | 1.8 | 433 | 32.4
O=C1c2ccccc2C(=O)N1Cc1ccc(CCN2CCN(c3ccc(F)cc3)CC2)cc1 | 122 | 3 | 5.6 | 684 | 229
COc1ccccc1N1CCN(CCc2ccc(CN3C(=O)c4ccccc4C3=O)cc2)CC1 | 1240 | 3.3 | 0.08 | 101 | 30.1
COc1ccccc1N1CCN(CC(O)COc2cccc3ccccc23)CC1 (stereo not drawn) [NAFTOPIDIL] | 55.2 | – | – | 634 | 555
O=C1c2ccccc2C(=O)N1Cc1ccc(CCN2CCN(c3ccccc3C(F)(F)F)CC2)cc1 | 164 | 0.7 | 1.5 | 250 | 384
O=C1c2ccccc2C(=O)N1Cc1ccc(CCN2CCN(c3ccccc3Cl)CC2)cc1 | 36.6 | 51.5 | 21.3 | 781 | 15.2
COc1ccc(N2CCN(CCc3ccc(CN4C(=O)c5ccccc5C4=O)cc3)CC2)cc1 | 1860 | 0.5 | 0.2 | 406 | 885
O=C1c2ccccc2C(=O)N1Cc1ccc(CCN2CCN(c3ccccn3)CC2)cc1 | 11.3 | 0.3 | 1.1 | 12.6 | 49.6
O=C1c2ccccc2C(=O)N1Cc1ccc(CCN2CCN(Cc3ccccc3)CC2)cc1 | 116 | 0.8 | 8.7 | 1010 | 1200
O=C1c2ccccc2C(=O)N1Cc1ccc(CCN2CCN(c3ccccc3F)CC2)cc1 | 10600 | 19.5 | 0.2 | 1880 | 96
O=C1c2ccccc2C(=O)N1Cc1ccc(CCN2CCN(c3ccc(F)cc3F)CC2)cc1 | 493 | 8.8 | 1.6 | 787 | 89.9
N#Cc1ccc(N2CCN(CCc3ccc(CN4C(=O)c5ccccc5C4=O)cc3)CC2)c(F)c1 | 957 | 0.3 | 0.04 | 34.8 | 128
N#Cc1ccccc1N1CCN(CCc2ccc(CN3C(=O)c4ccccc4C3=O)cc2)CC1 | 16.7 | 5 | 10.8 | 180 | 36.1
Cc1ccc(N2CCN(CCc3ccc(CN4C(=O)c5ccccc5C4=O)cc3)CC2)cc1 | 344 | 14.2 | 0.08 | 28.9 | 2.03
N#Cc1ccc(N2CCN(CCc3ccc(CN4C(=O)c5ccccc5C4=O)cc3)CC2)cc1 | 63.5 | 8.6 | 12.1 | 769 | 89.2
CS(=O)(=O)c1ccccc1N1CCN(CCc2ccc(CN3C(=O)c4ccccc4C3=O)cc2)CC1 | 10.1 | 4.3 | 19.8 | 199 | 46.4
Cc1ccc(Cl)cc1N1CCN(CCc2ccc(CN3C(=O)c4ccccc4C3=O)cc2)CC1 | 31.3 | 0.9 | 1 | 31.6 | 34.5
Cc1ccccc1N1CCN(CCc2ccc(CN3C(=O)c4ccccc4C3=O)cc2)CC1 | 80600 | 4.2 | 0.01 | 949 | 228
CC(=O)c1ccc(N2CCN(CCc3ccc(CN4C(=O)c5ccccc5C4=O)cc3)CC2)cc1 | 866 | 8.6 | 0.2 | 122 | 14.2
O=C1c2ccccc2C(=O)N1Cc1ccc(CCN2CCN(c3ccc(Cl)cc3)CC2)cc1 | 35.2 | 1.4 | 22.6 | 794 | 552
O=C1c2ccccc2C(=O)N1Cc1ccc(CCN2CCN(c3ccc(C(F)(F)F)cc3)CC2)cc1 | 12.9 | 0.3 | 1.5 | 19.7 | 66.2
O=C1c2ccccc2C(=O)N1Cc1ccc(CCN2CCN(c3ccc(Br)cc3)CC2)cc1 | 7430 | 0.3 | 0.1 | 1000 | 3420
